Reference: ChEMBL document CHEMBL4811241, “Revisiting Pyrazolo[3,4-d]pyrimidine Nucleosides as Anti-Trypanosoma cruzi and Antileishmanial Agents” (J Med Chem, 2021)
Activity calls are given as the source filed them. No cut-off for these calls is given here.

What was measured:
[1] = test system: Trypanosoma cruzi; test: Antitrypanosomal activity against Trypanosoma cruzi strain Y bloodstream trypomastigotes infected in Swiss Webster mouse assessed as reduction in parasitemia at 100 mg/kg, po qd for 5 days treatment started at 6 days post-infection and measured at 8 days post-infection by light microscopic analysis; format: functional, organism-based; details: time 2.0 day
Outline: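 Male Swiss Webster mice, 18–20 g, six per group; only mice with detectable parasitemia treated. Oral gavage for 5 consecutive days (6–10 dpi); test compound given b.i.d. in 10% Tween 80, benznidazole once daily, formulations freshly prepared. Parasitemia counted by light microscopy in 5 μL blood; mortality checked daily to 34 dpi.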

[2] = Toxicity in Swiss webster mouse infected with Trypanosoma cruzi Y trypomastigotes assessed as animal survival at 100 mg/kg, po qd for 5 days treatment started at 6 days post-infection and measured at 34 days post-infection; format: organism-based; details: in vivo, time 29 day
Outline: (§1)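 Male Swiss Webster mice (18−20 g, 4−5 weeks) were infected i.p. with 10⁴ Y-strain bloodstream trypomastigotes from a donor mouse. Only mice with detectable parasitemia were treated, in groups of six. Oral gavage was given on days 6–10 post-infection, b.i.d. or q.d. as listed, in 10% Tween 80 vehicle, freshly prepared. Infected vehicle controls were included. Mortality was checked daily to 34 dpi as cumulative percentage.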

[3] = test system: Trypanosoma cruzi; test: Antitrypanosomal activity against nifurtimox-sensitive Trypanosoma cruzi Tulahuen CL2 infected in Swiss mouse peritoneal macrophages assessed as inhibition of parasite growth measured after 7 days by spectrophotometric analysis; format: functional, organism-based; details: Tulahuen CL2, Peritoneal macrophage, 168 h
[4] = Toxicity in Swiss webster mouse infected with Trypanosoma cruzi Y trypomastigotes assessed as animal survival at 10 mg/kg, po qd for 5 days treatment started at 6 days post-infection and measured at 34 days post-infection; format: organism-based; details: in vivo, 696 h, time 29 day; outline: as §1

With `O=C(Cn1ccnc1[N+](=O)[O-])NCc1ccccc1` [BENZNIDAZOLE] the Activity [1] was “Active”, the survival at 696 h [2] was 100% and the IC50 [3] was 1960 nM. For the same molecule, the Activity [4] was “Non-Toxic”.
